From ChEMBL document CHEMBL1152646, “Synthesis, molecular docking and biological evaluation of metronidazole derivatives as potent Helicobacter pylori urease inhibitors” (Bioorg Med Chem, 2009)
Active and inactive are the calls of the source. The calls are words filed in the database; no cut-off is given here.

Biological target: Urease subunit alpha/Urease subunit beta (Helicobacter pylori (strain ATCC 700392 / 26695) (Campylobacterpylori), UniProt P69996)
Assay: Inhibition of Helicobacter pylori ATCC 43504 urease assessed as ammonia production after 3 hrs by indophenol method
Summary of the method: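 Crude urease came from H. pylori grown 24 h at 37 °C, microaerobic, in brucella broth with 10% heat-inactivated horse serum. Cells were PBS-washed, frozen at -80 °C, sonicated 60 s in water with protease inhibitors, and mixed 1:1 with glycerol. Enzyme (4 U) and compound were preincubated at room temperature. Percent inhibition was screened at 1 mM; IC50 came from dose–response curves (≥3 experiments, mean S.D.).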

Chain of Urease subunit alpha/Urease subunit beta (P69996 whole entry): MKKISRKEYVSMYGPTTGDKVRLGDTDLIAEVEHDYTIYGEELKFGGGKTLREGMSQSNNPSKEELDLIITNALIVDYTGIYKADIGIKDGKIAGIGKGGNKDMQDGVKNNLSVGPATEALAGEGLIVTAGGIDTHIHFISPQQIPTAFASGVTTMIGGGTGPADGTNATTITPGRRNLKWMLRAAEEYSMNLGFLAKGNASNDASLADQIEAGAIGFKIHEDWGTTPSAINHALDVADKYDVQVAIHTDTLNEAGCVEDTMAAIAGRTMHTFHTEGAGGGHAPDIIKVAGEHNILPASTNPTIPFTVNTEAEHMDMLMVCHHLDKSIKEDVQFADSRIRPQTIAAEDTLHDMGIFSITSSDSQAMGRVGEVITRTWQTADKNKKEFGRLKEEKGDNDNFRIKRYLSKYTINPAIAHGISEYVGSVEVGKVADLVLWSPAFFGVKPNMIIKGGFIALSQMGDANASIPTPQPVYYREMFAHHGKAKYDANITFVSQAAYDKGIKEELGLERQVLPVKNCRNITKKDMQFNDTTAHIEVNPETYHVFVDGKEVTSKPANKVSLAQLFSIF
Chain of Urease subunit alpha/Urease subunit beta (P14916 whole entry, further chain): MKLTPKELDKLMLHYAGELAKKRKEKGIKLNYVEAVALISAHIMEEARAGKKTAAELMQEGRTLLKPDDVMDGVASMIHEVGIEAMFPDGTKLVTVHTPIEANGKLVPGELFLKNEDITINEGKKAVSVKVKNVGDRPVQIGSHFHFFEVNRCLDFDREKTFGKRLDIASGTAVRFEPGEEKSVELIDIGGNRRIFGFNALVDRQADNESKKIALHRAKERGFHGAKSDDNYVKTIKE

Point of comparison: Cc1ncc([N+](=O)[O-])n1CCOC(=O)c1cc(Cl)ccc1OCCn1c([N+](=O)[O-])cnc1C, IC50 12 µM. Against it:
- Cc1ncc([N+](=O)[O-])n1CCOC(=O)c1cc(Br)ccc1OCCn1c([N+](=O)[O-])cnc1C — 2.2-fold higher, 26 µM

Biological target: Urease subunit alpha/Urease subunit beta (Helicobacter pylori (strain ATCC 700392 / 26695) (Campylobacterpylori)) (UniProt P69996+P14916)
Sequence (P14916 whole entry, looked up): as the sequence (P14916 whole entry, further chain) above
Sequence (P69996 whole entry, looked up): as the sequence (P69996 whole entry) above
Assay: Inhibition of Helicobacter pylori ATCC 43504 urease assessed as ammonia production at 1 mM after 3 hrs by indophenol method
Summary of the method: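 Crude urease from H. pylori ATCC 43504 grown 24 h at 37 °C microaerobically in brucella broth with 10% heat-inactivated horse serum; cells PBS-washed, stored at -80 °C, sonicated 60 s in water with protease inhibitors, extract mixed 1:1 with glycerol. Enzyme (4 U) preincubated 3 h at room temperature with compound; ammonia measured by indophenol method; percent inhibition.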

Point of comparison: Cc1ncc([N+](=O)[O-])n1CCOC(=O)c1cc(Cl)ccc1OCCn1c([N+](=O)[O-])cnc1C, inhibition 95.3%. Against it:
- Cc1ncc([N+](=O)[O-])n1CCOC(=O)c1ccc(Cl)cc1OCCn1c([N+](=O)[O-])cnc1C — lower, 82.2%
- Cc1ccc(S(=O)(=O)OCCn2c([N+](=O)[O-])cnc2C)cc1 — lower, 78.1%
- Cc1ncc([N+](=O)[O-])n1CCOC(=O)c1cc(I)ccc1OCCn1c([N+](=O)[O-])cnc1C — lower, 78.7%
- Cc1ncc([N+](=O)[O-])n1CCOC(=O)c1cc(S(=O)(=O)O)ccc1OCCn1c([N+](=O)[O-])cnc1C — lower, 61.2%
- Cc1ncc([N+](=O)[O-])n1CCOc1c(I)cc(I)cc1C(=O)O — lower, 53.9%
- Cc1ccc(C(=O)OCCn2c([N+](=O)[O-])cnc2C)c(OCCn2c([N+](=O)[O-])cnc2C)c1 — lower, 38.3%
- Cc1ncc([N+](=O)[O-])n1CCOc1c(Br)cc(Br)cc1C(=O)O — lower, 56.1%
- Cc1cccc(C(=O)OCCn2c([N+](=O)[O-])cnc2C)c1OCCn1c([N+](=O)[O-])cnc1C — lower, 42.1%
- Cc1ncc([N+](=O)[O-])n1CCOc1c(Cl)cc(Cl)cc1C(=O)O — lower, 56.8%
- Cc1ncc([N+](=O)[O-])n1CCOc1cc(N)ccc1C(=O)O — lower, 38.3%
- Cc1ccc(OCCn2c([N+](=O)[O-])cnc2C)c(C(=O)OCCn2c([N+](=O)[O-])cnc2C)c1 — lower, 48.4%
- Cc1ncc([N+](=O)[O-])n1CCOC(=O)c1cc(Br)ccc1OCCn1c([N+](=O)[O-])cnc1C — lower, 93.9%

With Cc1ncc([N+](=O)[O-])n1CCO the inhibition was “inactive”.
For Cc1ccc(C(=O)O)c(OCCn2c([N+](=O)[O-])cnc2C)c1, the inhibition was “inactive”.
